MrgX1 antag – antagonists of human MrgX1 receptor, primary screen, HEK293 cells, Fluo-4 calcium flux | BAM8-22 antagonism; hits give low values | B-score at 10 µM | Mas-related G-protein coupled receptor member X1 (Homo sapiens), Q96LB2 | hit rate 1.3% among 310,000;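 active means calcium-response B-score plate-corrected more than 3 library SD below zero, starting fluorescence within 5 deviations, no agonist response on first addition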;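 further: peak minus trough fluorescence over baseline after final BAM8-22 challenge near maximal dose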
Target sequence (Q96LB2 whole entry, looked up): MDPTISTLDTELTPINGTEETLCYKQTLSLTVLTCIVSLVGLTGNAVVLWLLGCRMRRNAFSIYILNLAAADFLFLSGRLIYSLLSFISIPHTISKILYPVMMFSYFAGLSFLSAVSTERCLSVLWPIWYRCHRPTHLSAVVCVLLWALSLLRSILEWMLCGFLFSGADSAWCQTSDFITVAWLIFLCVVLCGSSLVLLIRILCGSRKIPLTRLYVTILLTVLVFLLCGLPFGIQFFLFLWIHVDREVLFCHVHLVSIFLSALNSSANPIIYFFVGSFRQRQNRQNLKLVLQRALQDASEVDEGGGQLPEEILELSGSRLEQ
RGS4 inh – RGS4 inhibitors, primary screen, cell-based, HEK293 M3R inducible RGS4, calcium flux; Regulator of G-protein signaling 4 (Homo sapiens), P49798; hit rate 0.45% among 310,000; Fluo-4 calcium flux; hits give high values; triggered by carbachol at its EC20; B-score at 10 µM;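 active means B-score, a plate-corrected calcium signal, over three deviations above library mean, with baseline fluorescence within five deviations of library mean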;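 further: RGS4 expression induced by doxycycline in cells with stable M3 receptor; B-score is computed from the integrated fluorescence ratio over baseline after carbachol; higher B-score means a larger calcium signal and so more RGS4 inhibition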
Target sequence (P49798 whole entry, looked up): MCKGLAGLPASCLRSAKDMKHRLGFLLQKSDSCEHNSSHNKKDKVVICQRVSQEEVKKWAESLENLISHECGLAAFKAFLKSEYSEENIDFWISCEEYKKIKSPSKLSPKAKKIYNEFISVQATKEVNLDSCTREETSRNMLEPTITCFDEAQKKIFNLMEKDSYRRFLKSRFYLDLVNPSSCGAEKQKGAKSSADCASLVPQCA
RGS4 act – RGS4 potentiators or activators, primary screen, cell-based, HEK293 M3R inducible RGS4, calcium flux; AID 463111, 2010; B-score at 10 µM; hit rate 0.92% among 310,000; carbachol calcium flux Fluo4; hits give low values;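 active means B-score of the integrated calcium signal more than 4 SD below the library mean, with starting fluorescence not abnormally high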;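 further: negative B-score means reduced calcium response which marks RGS4 activation or potentiation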
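test system = HEK293 cells with stable M3R and inducible RGS4 | schedule = recording 10 s baseline at 1 Hz, 100 s post-agonist | technique = Fluo4-AM (2 µM) calcium-flux fluorescence, kinetic read | measure = Agonist-evoked peak-minus-minimum fluorescence over baseline, integrated ratio, B score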
MrgX1 ag – agonists of human MrgX1 receptor, primary screen, HEK293 cells, Fluo-4 calcium flux; Mas-related G-protein coupled receptor member X1 (Homo sapiens), Q96LB2; Fluo-4 calcium fluorescence, agonist mode; hits give high values; B-score at 10 µM; hit rate 0.44% among 310,000;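 active means calcium response B-score plate-corrected fluorescence ratio at least 3 library SD, with starting fluorescence B-score inside 5 SD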
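System – MrgX1-expressing HEK293 cells · Incubation – cells plated overnight, dye loaded 0.5 h 37 °C, 0.5 h room temperature · Technique – kinetic Fluo-4 NW fluorescence of intracellular calcium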
MrgX1 PAM – positive allosteric modulators of MrgX1, primary screen, HEK293 cells, Fluo-4 calcium flux; FDSS; hits give high values; B-score at 10 µM; Mas-related G-protein coupled receptor member X1 (Homo sapiens), Q96LB2; hit rate 0.63% among 310,000;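 active means plate-corrected calcium response at least 3 library SD above typical, normal starting fluorescence, not activating the receptor alone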;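 further: compound read alongside a low EC10 to EC30 dose of BAM8-22 agonist; peak minus trough fluorescence over baseline measured at the second addition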
RGS4 inh valid – enhanced carbachol calcium response, M3R/RGS4 cells, RGS4 inhibitor project, cell-based, validation screen, HEK293 M3R/RGS4, calcium flux; calcium response, % at 10 µM; shares compounds with RGS4 inh; carbachol calcium Fluo-4 fluorescence; carbachol added at its EC20; 0 = buffer wells, 100 = carbachol control; hit rate 65% among 1,700;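 active means duplicate-averaged calcium response above the buffer-only control mean plus 5 SD of those controls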;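 further: integrated fluorescence ratio F max minus min over baseline F0; higher response in RGS4-induced cells means RGS4 inhibition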
RGS4 uninduced – carbachol calcium response in non-induced M3R cells, confirmation, counter-screen for RGS4 inhibitor project, cell-based, HEK293 M3R. activity (percent), % at 10 µM. hit rate 20% among 1,900. carbachol calcium Fluo-4; submaximal (EC20) carbachol stimulus; buffer wells 0%, carbachol control wells 100%. shares compounds with RGS4 inh; call rule not given here;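 further: RGS4 induction absent so cells express M3R without RGS4; higher means more calcium signal and flags a non-specific hit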
M3R basal Ca ctr – second RGS4 inhibitor counter-screen in uninduced cells lacking carbachol. AID 493001. hit rate 22% among 1,900. HEK293 M3R/RGS4 non-induced, Fluo-4 calcium, no carbachol; normalised: buffer wells 0%, carbachol wells 100%. calcium response (agonist-mode artifact), % at 10 µM. shares compounds with RGS4 inh;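 active means duplicate-averaged calcium rise in uninduced cells above buffer wells' mean plus 5 SD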
* hit, by the source's call. Compounds with a hit are over-represented: about 3.5% of the library has one in this group of screens.

How did O=C(Cc1ccc(-c2ccccc2)cc1)Nc1ncccc1O do in these assays?
MrgX1 antag: inactive; RGS4 inh: inactive; RGS4 act: inactive; MrgX1 ag: inactive; MrgX1 PAM: inactive

Results for O=C(COc1ccc(Br)cc1)N(Cc1ccccc1)c1ccccn1 ?
MrgX1 antag: inactive; RGS4 inh: inactive; RGS4 act: inactive; MrgX1 ag: inactive; MrgX1 PAM: inactive

Results for COc1ccc(CCNC(=O)CCC2COc3ccccc3O2)cc1OC (stereo not drawn) ?
MrgX1 antag: inactive; RGS4 inh: inactive; RGS4 act: inactive; MrgX1 ag: inactive; MrgX1 PAM: inactive; RGS4 inh valid: inactive; RGS4 uninduced: inactive; M3R basal Ca ctr: inactive

Results for O=C(Nc1cccc(F)c1)C1CCN(C(=O)N2CCOc3ccccc32)CC1 ?
MrgX1 antag: inactive; RGS4 inh: inactive; RGS4 act: inactive; MrgX1 ag: inactive; MrgX1 PAM: inactive

How did O=C(Nc1nc(-c2cccs2)c(-c2ccccc2)s1)c1ccco1 do in these assays?
MrgX1 antag: inactive; RGS4 inh: 14*; RGS4 act: inactive; MrgX1 ag: inactive; MrgX1 PAM: inactive; RGS4 inh valid: 43%*; RGS4 uninduced: 52%*; M3R basal Ca ctr: inactive

How did C=CCN1C=C2C(=O)C(C)(OC(=O)c3ccc(OC)cc3)C(=O)C(c3ccco3)=C2C=C1CCCC (stereo not drawn) do in these assays?
MrgX1 antag: inactive; RGS4 inh: inactive; RGS4 act: inactive; MrgX1 ag: inactive; MrgX1 PAM: inactive; RGS4 inh valid: inactive; RGS4 uninduced: inactive; M3R basal Ca ctr: inactive

What do the screens show for `CO/C=C\C=C/c1nnn(-c2ccc(Cl)cc2)n1`?
MrgX1 antag: inactive; RGS4 inh: 7.5*; RGS4 act: inactive; MrgX1 ag: inactive; MrgX1 PAM: inactive; RGS4 inh valid: inactive; RGS4 uninduced: inactive; M3R basal Ca ctr: 8.0%*

Results for Cc1ccc(Nc2nc(N)nc(CN3CCN(Cc4ccc5c(c4)OCO5)CC3)n2)cc1Cl ?
MrgX1 antag: inactive; RGS4 inh: 6.2*; RGS4 act: inactive; MrgX1 ag: inactive; MrgX1 PAM: inactive; RGS4 inh valid: inactive; RGS4 uninduced: inactive; M3R basal Ca ctr: inactive

How did Cc1nc2ccccc2c2c1CC(C(C)(Cl)Br)O2 (stereo not drawn) do in these assays?
MrgX1 antag: inactive; RGS4 inh: inactive; RGS4 act: inactive; MrgX1 ag: inactive; MrgX1 PAM: inactive

What do the screens show for `COC(=O)C1=C(C)N(C2CCCCC2)C(=O)/C1=C\c1cccs1`?
MrgX1 antag: inactive; RGS4 inh: 5.7*; RGS4 act: inactive; MrgX1 ag: inactive; MrgX1 PAM: inactive; RGS4 inh valid: 10%*; RGS4 uninduced: inactive; M3R basal Ca ctr: inactive

How did O=C(CSc1nnc(SCc2ccccc2)s1)N/N=C/c1c[nH]c2ccccc12 do in these assays?
RGS4 inh: inactive; RGS4 act: inactive; RGS4 inh valid: inactive; RGS4 uninduced: inactive; M3R basal Ca ctr: inactive

How did Cc1ccnc(NS(=O)(=O)c2ccc(NC(=O)CC(C)c3ccccc3)cc2)n1 (stereo not drawn) do in these assays?
MrgX1 antag: inactive; RGS4 inh: 6.2*; RGS4 act: inactive; MrgX1 ag: inactive; MrgX1 PAM: inactive; RGS4 inh valid: 5.0%*; RGS4 uninduced: inactive; M3R basal Ca ctr: inactive

What do the screens show for `O=C(CCN1CCOCC1)c1ccc(Br)cc1`?
MrgX1 antag: inactive; RGS4 inh: 8.4*; RGS4 act: inactive; MrgX1 ag: inactive; MrgX1 PAM: inactive; RGS4 inh valid: 29%*; RGS4 uninduced: inactive; M3R basal Ca ctr: 16%*
